Assay results taken from ChEMBL document CHEMBL3612059, “Synthesis of 1,2-benzisoxazole tethered 1,2,3-triazoles that exhibit anticancer activity in acute myeloid leukemia cell lines by inhibiting histone deacetylases, and inducing p21 and tubulin acetylation” (Bioorg Med Chem, 2015).
Activity calls are given as the source filed them. The calls are words filed in the database; no cut-off is given here.

Assays:
MOLM-14 [1] = test: Induction of apoptosis in human MOLM14 cells assessed as necrotic cells at 2.5 uM after 72 hrs by Annexin V-FITC/propidium iodide staining-based flow cytometric analysis (reference value: 1%); assay type: functional
Method in brief: (§1)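 100,000 cells per well treated with 2.5, 5.0 or 10 μM for 72 h. Washed in ice-cold Ca/Mg-free PBS, resuspended in 100 μl binding buffer, stained with 5 μl PI plus 3 μl annexin V-FITC for 15 min in the dark, then read immediately by flow cytometry. Quadrants scored as live, early apoptotic, late apoptotic and necrotic.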

MOLM-14 [2] = test: Induction of apoptosis in human MOLM14 cells assessed as late apoptotic cells at 5 uM after 72 hrs by Annexin V-FITC/propidium iodide staining-based flow cytometric analysis (reference value: 2%); assay type: functional; method in brief: as §1
MOLM-14 [3] = test: Induction of apoptosis in human MOLM14 cells assessed as necrotic cells at 10 uM after 72 hrs by Annexin V-FITC/propidium iodide staining-based flow cytometric analysis (reference value: 1%); assay type: functional; method in brief: as §1
MV4-11 [4] = test: Induction of apoptosis in human MV4-11 cells assessed as necrotic cells at 10 uM after 72 hrs by Annexin V-FITC/propidium iodide staining-based flow cytometric analysis relative to control; assay type: functional
Method in brief: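 MV4-11 cells (RPMI, 10 % FBS, 37 °C, 5 % CO2), 100,000 per well, exposed to PTB at 2.5, 5.0 or 10 μM for 72 h. Washed in ice-cold Ca/Mg-free PBS, stained with annexin V-FITC and PI in 1X binding buffer for 15 min in the dark, then read at once by flow cytometry. Necrotic cells are the annexin-negative/PI-positive quadrant.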

MOLM-14 [5] = test: Induction of apoptosis in human MOLM14 cells after 72 hrs by Annexin V-FITC/propidium iodide staining-based flow cytometric analysis; assay type: functional, cell-based; method in brief: as §1
MOLM-14 [6] = test: Upregulation of p21 protein expression in human MOLM14 cells by Western blot analysis; assay type: functional, cell-based
MV4-11 [7] = test: Upregulation of p21 protein expression in human MV4-11 cells by Western blot analysis; assay type: functional, cell-based
[8] = molecular target: Histone deacetylase (Homo sapiens) (UniProt Q13547+O15379+Q9UBN7+Q92769+Q9UQL6+Q8WUI4+Q9BY41+Q96DB2+P56524+Q9UKV0+Q969S8); test: Inhibition of HDAC in human MV4-11 cells assessed as increase in acetylation of histone H3 by Western blot analysis; assay type: cell-based
Method in brief: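 MV4-11 cells were treated and histones acid-extracted: Triton buffer, then NaCl buffer, 0.24 M H2SO4 on ice for 2 h, acetone precipitation overnight, Bradford quantitation. Histones (0.5 µg) were run on 4-20 % gradient gels, blotted to PVDF, blocked in 5 % milk and probed overnight at 4 °C with anti-acetyl-histone H3 (1:1000). HRP secondary, ECL detection, total histone H3 as loading control.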

MV4-11 [9] = test: Effect on total histone H3 protein expression in human MV4-11 cells by Western blot analysis; assay type: ADME, cell-based
Method in brief: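 Histones acid-extracted from MV4-11 cells: Triton/EDTA buffer lysis, NaCl wash, then 0.24 M H₂SO₄ final on ice for 2 h and acetone precipitation. Protein measured by Bradford. 0.5 µg loaded on 4-20 % gradient gels and transferred to PVDF. Anti-histone H3 probed as loading control alongside anti-acetyl-H3 (1:1000 in 5 % milk, overnight, 4 °C); HRP secondary 1 h, ECL detection.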

MOLM-14 [10] = test: Cytotoxicity against human MOLM14 cells assessed as cell viability after 24 to 96 hrs by MTT assay; assay type: functional, cell-based
Method in brief: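 AML cells kept in RPMI with 10 % FBS and 1 % penicillin-streptomycin at 37 °C, 5 % CO₂, mycoplasma-screened. Seeded at 8,000 cells/well across a range of concentrations and read at several times up to 96 h. MTT added to 0.5 mg/ml final for 3 h at 37 °C, formazan dissolved in SDS-HCl, absorbance read at 570 nm. IC50 taken from the dose-response curves.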

MOLM-14 [11] = test: Cell cycle arrest in human MOLM14 cells assessed as accumulation at G2/M phase after 72 hrs by propidium iodide staining-based flow cytometric analysis; assay type: functional
Method in brief: (§2)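 Cells in RPMI with 10 % FBS at 37 °C, 5 % CO₂; treated up to 72 h, washed in cold PBS, fixed in -20 °C-precooled 70 % ethanol at 4 °C. Stained with 50 µg/ml PI, 1 % Triton X-100 and 20 µg/ml RNase A in PBS, 30 min, 37 °C, dark. Cell-cycle phases read by flow cytometry; three independent experiments, mean ± SD.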

MOLM-14 [12] = test: Cell cycle arrest in human MOLM14 cells assessed as accumulation at sub-G1 phase after 72 hrs by propidium iodide staining-based flow cytometric analysis; assay type: functional; method in brief: as §2
MOLM-14 [13] = test: Induction of apoptosis in human MOLM14 cells assessed as early apoptotic cells at 2.5 uM after 72 hrs by Annexin V-FITC/propidium iodide staining-based flow cytometric analysis (reference value: 7%); assay type: functional; method in brief: as §1
MOLM-13 (Homo sapiens) [14] = test: Cytotoxicity against human MOLM13 cells assessed as cell viability at 0.25 to 5 uM by MTT assay
MOLM-13 (Homo sapiens) [15] = test: Cytotoxicity against human MOLM13 cells assessed as cell viability after 24 to 96 hrs by MTT assay
MOLM-13 (Homo sapiens) [16] = test: Cell cycle arrest in human MOLM13 cells assessed as accumulation at sub-G1 phase after 72 hrs by propidium iodide staining-based flow cytometric analysis
MOLM-13 (Homo sapiens) [17] = test: Cell cycle arrest in human MOLM13 cells assessed as decrease in cells level at G1 phase after 72 hrs by propidium iodide staining-based flow cytometric analysis
MOLM-13 (Homo sapiens) [18] = test: Induction of apoptosis in human MOLM13 cells assessed as necrotic cells at 5 uM after 72 hrs by Annexin V-FITC/propidium iodide staining-based flow cytometric analysis (reference value: 3%)
MOLM-13 (Homo sapiens) [19] = test: Induction of apoptosis in human MOLM13 cells assessed as necrotic cells at 10 uM after 72 hrs by Annexin V-FITC/propidium iodide staining-based flow cytometric analysis (reference value: 3%)
MOLM-13 (Homo sapiens) [20] = test: Induction of apoptosis in human MOLM13 cells assessed as late apoptotic cells at 10 uM after 72 hrs by Annexin V-FITC/propidium iodide staining-based flow cytometric analysis (reference value: 7%)
MOLM-13 (Homo sapiens) [21] = test: Induction of apoptosis in human MOLM13 cells assessed as late apoptotic cells at 2.5 uM after 72 hrs by Annexin V-FITC/propidium iodide staining-based flow cytometric analysis (reference value: 7%)
MOLM-13 (Homo sapiens) [22] = test: Induction of apoptosis in human MOLM13 cells assessed as early apoptotic cells at 10 uM after 72 hrs by Annexin V-FITC/propidium iodide staining-based flow cytometric analysis (reference value: 11%)

- inhibition [8]: Active
Structure (SMILES): c1ccc(Oc2ccc(-c3cn(-c4noc5ccccc45)nn3)cc2)cc1
- Activity (MOLM-14 [1]): 2%
- Activity (MOLM-14 [2]): 28%
- Activity (MOLM-14 [3]): 10%
- Activity (MV4-11 [4]): 5%
- Activity (MOLM-14 [5]): Dose-dependent effect
- Activity (MOLM-14 [6]): Active
- Activity (MV4-11 [7]): Active
- Activity (MV4-11 [9]): Non-toxic
- Activity (MOLM-14 [10]): Dose-dependent effect
- Activity (MOLM-14 [11]): Active
- Activity (MOLM-14 [12]): Active
- Activity (MOLM-14 [13]): 12%
- Activity (MOLM-13 (Homo sapiens) [14]): Dose-dependent effect
- Activity (MOLM-13 (Homo sapiens) [15]): Dose-dependent effect
- Activity (MOLM-13 (Homo sapiens) [16]): Active
- Activity (MOLM-13 (Homo sapiens) [17]): Active
- Activity (MOLM-13 (Homo sapiens) [18]): 18%
- Activity (MOLM-13 (Homo sapiens) [19]): 18%
- Activity (MOLM-13 (Homo sapiens) [20]): 35%
- Activity (MOLM-13 (Homo sapiens) [21]): 20%
- Activity (MOLM-13 (Homo sapiens) [22]): 28%
